The text below walks through data of ChEMBL document CHEMBL3259696, “Berberine and its metabolites: relationship between physicochemical properties and plasma levels after administration to human subjects” (J Nat Prod, 2014).

The nature of data set [1]: 1-Octanol-water partition coefficient, log P of the compound at pH 8.6 after 1 week by HPLC-ESIMS/MS analysis. The class given is physicochemical. The gist of the method:
(§1)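 Shake-flask partition: analytes started at 0.1 mM in 0.1 M Na phosphate buffer (pH range 4.5 to 9). Buffer solution mixed 1:1 with buffer-presaturated 1-octanol and equilibrated 1 week under continuous stirring at 25 °C. After centrifugation the phases were separated, and the aqueous phase was diluted in mobile phase and quantified by HPLC-ESIMS/MS. LogD calculated from the aqueous-phase concentration.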

A short description of data set [2]: 1-Octanol-water partition coefficient, log P of the compound at pH 7 after 1 week by HPLC-ESIMS/MS analysis. The class given is physicochemical. The gist of the method: as §1
Data set [3] in a line: 1-Octanol-water partition coefficient, log P of the compound at pH 6 after 1 week by HPLC-ESIMS/MS analysis. Format: physicochemical. The gist of the method: as §1
Data set [4] can be described thus: 1-Octanol-water partition coefficient, log P of the compound at pH 4.5 after 1 week by HPLC-ESIMS/MS analysis. Format: physicochemical. The gist of the method:
as §1

Data set [5] is described as follows: 1-Octanol-water distribution coefficient, log D of the compound at pH 8.6 after 1 week by HPLC-ESIMS/MS analysis. Format: physicochemical. The gist of the method: as §1
Data set [6] can be described thus: 1-Octanol-water distribution coefficient, log D of the compound at pH 7 after 1 week by HPLC-ESIMS/MS analysis. The class given is physicochemical. The procedure, abridged:
as §1

The nature of data set [7]: 1-Octanol-water distribution coefficient, log D of the compound at pH 6 after 1 week by HPLC-ESIMS/MS analysis. Format: physicochemical. The gist of the method:
as §1

Data set [8] can be described thus: 1-Octanol-water distribution coefficient, log D of the compound at pH 4.5 after 1 week by HPLC-ESIMS/MS analysis. The class given is physicochemical. The procedure, abridged:
as §1

Data set [9] is described as follows: Solubility of the compound in sodium phosphate buffer at pH 8.6 at 25 degC after 1 week by HPLC-ESIMS/MS analysis. Format: physicochemical. The gist of the method:
(§2)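 Solubility samples in sodium phosphate buffer at each pH were stirred continuously for 1 week at 25 °C. Solutions were passed through 0.45 μm regenerated-cellulose filters, diluted in mobile phase and quantified by HPLC-ESIMS/MS.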

A short description of data set [10]: Solubility of the compound in sodium phosphate buffer at pH 7 at 25 degC after 1 week by HPLC-ESIMS/MS analysis. The class given is physicochemical. The procedure, abridged:
as §2

A short description of data set [11]: Solubility of the compound in sodium phosphate buffer at pH 6 at 25 degC after 1 week by HPLC-ESIMS/MS analysis. The class given is physicochemical. The procedure, abridged:
as §2

Data set [12] can be described thus: Solubility of the compound in sodium phosphate buffer at pH 4.5 at 25 degC after 1 week by HPLC-ESIMS/MS analysis. Format: physicochemical. The procedure, abridged:
as §2

In data set [13] the target is Albumin (Bos taurus, UniProt P02769). Briefly: Binding affinity to bovine serum albumin by fluorescence quenching assay. Format: ADME. Particulars: cattle, isolated protein. The gist of the method:
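BSA at 1.0 × 10−5 mol L−1 in Tris-HCl buffer (0.05 M Tris, 0.15 M NaCl, pH 7.4), titrated with quencher from 0 to 2.4 × 10−5 mol L−1 in 0.2 × 10−5 steps at room temperature. Tryptophan emission recorded at 300–500 nm (excitation 295 nm; maximum at 340 nm). Binding constant KB obtained from a modified Stern–Volmer plot, assuming static quenching.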

A short description of data set [14]: Cmax in human plasma at 500 mg, po by HPLC-ESIMS/MS analysis. Format: ADME, organism-based. Details: dose 500 mg, route oral.
Data set [15] in a line: Tmax in human at 500 mg, po by HPLC-ESIMS/MS analysis. The class given is ADME, organism-based. The conditions noted are these: in vivo.
The test system of data set [16] is Plasma. Briefly: Cmax in human plasma assessed as demethyleneberberin at 500 mg, po by HPLC-ESIMS/MS analysis. The class given is ADME, organism-based. Details: dose 500 mg, route oral. The conditions noted are these: in vivo.
Data set [17] concerns Plasma. Briefly: Cmax in human plasma assessed as jatrorrhizine at 500 mg, po by HPLC-ESIMS/MS analysis. Format: ADME, organism-based. On the set-up: dose 500 mg, route oral. Particulars: in vivo.
Data set [18] deals with Homo sapiens. Description: Tmax in human assessed as demethyleneberberin at 500 mg, po by HPLC-ESIMS/MS analysis. The class given is ADME, organism-based. Particulars: in vivo.
For data set [19], the system named is Homo sapiens. Briefly: Tmax in human assessed as jatrorrhizine at 500 mg, po by HPLC-ESIMS/MS analysis. Format: ADME, organism-based. Particulars: in vivo.
For data set [20], the system named is Plasma. Briefly: Cmax in human plasma assessed as berberrubine at 500 mg, po after 4 hrs by HPLC-ESIMS/MS analysis. The class given is ADME, organism-based. On the set-up: dose 500 mg, route oral. The conditions noted are these: in vivo.
The test system of data set [21] is Plasma. Description: Plasma concentration in human assessed as berberrubine at 500 mg, po after 24 hrs by HPLC-ESIMS/MS analysis. The class given is ADME, organism-based. Particulars: in vivo.
Data set [22] can be described thus: Cmax at steady state in hypercholesterolemic patient at 15 mg/kg administered for 3 months by HPLC-ESIMS/MS analysis. On the set-up: dose 15 mg/kg. The conditions noted are these: human, in vivo. Format: ADME, organism-based.
Data set [23] has as its system Homo sapiens. Briefly: Cmax at steady state in hypercholesterolemic patient assessed as berberrubine at 15 mg/kg/day administered for 3 months by HPLC-ESIMS/MS analysis. On the set-up: dose 15 mg/kg/day. The class given is ADME, organism-based. Particulars: in vivo.
In data set [24] the test system is Homo sapiens. Description: Cmax at steady state in hypercholesterolemic patient assessed as demethyleneberberin at 15 mg/kg/day administered for 3 months by HPLC-ESIMS/MS analysis. Format: ADME, organism-based. On the set-up: dose 15 mg/kg/day. Particulars: in vivo.
The subject of data set [25] is Homo sapiens. Briefly: Cmax at steady state in hypercholesterolemic patient assessed as jatrorrhizine at 15 mg/kg/day administered for 3 months by HPLC-ESIMS/MS analysis. Details: dose 15 mg/kg/day. Particulars: in vivo. The class given is ADME, organism-based.
Data set [26] has as its system Homo sapiens. Briefly: Hypolipidemic activity in hypercholesterolemic patient assessed as reduction of total cholesterol level at 15 mg/kg/day administered for 3 months measured every month during compound treatment. The class given is functional, organism-based.
In data set [27] the test system is Homo sapiens. Briefly: Hypolipidemic activity in hypercholesterolemic patient assessed as reduction of LDL cholesterol level at 15 mg/kg/day administered for 3 months measured every month during compound treatment. Format: functional, organism-based.
Data set [28] concerns Homo sapiens. Description: Effect on total triglyceride level in hypercholesterolemic patient at 15 mg/kg/day administered for 3 months measured every month during compound treatment. The class given is functional, organism-based.
The test system of data set [29] is Homo sapiens. Description: Effect on HDL cholesterol level in hypercholesterolemic patient at 15 mg/kg/day administered for 3 months measured every month during compound treatment. The class given is functional, organism-based.
Data set [30] is described as follows: Dissociation constant, acidic pKa of the compound. Format: physicochemical.
A short description of data set [31]: Dissociation constant, basic pKa of the compound. The class given is physicochemical.
Data set [32] in a line: Dissociation constant, pKa of the compound. Format: physicochemical. The gist of the method:
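pKa values predicted in silico for the ionizable groups of the parent and its metabolites, then compared with experimentally obtained values from earlier reports.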

Structures are written as SMILES. Activity calls are given as the source filed them. The calls are words filed in the database; no cut-off is given here.

The logD is the decadic logarithm of the distribution of all forms, ionised or not, between an organic phase and buffer at a given pH. A high value points to higher lipophilicity. The solubility is the dissolved amount per volume that the medium holds. The low end stands for little dissolved substance, the high end for much dissolved substance. As usually defined, the Cmax is the peak of the concentration-time curve. A word on the Tmax: it is the time from dosing to the highest level. What is called pKa is the pH at which an ionisable group is half protonated. Lower therefore signals a group that gives up its proton readily.

Sequence of Albumin (P02769 whole entry): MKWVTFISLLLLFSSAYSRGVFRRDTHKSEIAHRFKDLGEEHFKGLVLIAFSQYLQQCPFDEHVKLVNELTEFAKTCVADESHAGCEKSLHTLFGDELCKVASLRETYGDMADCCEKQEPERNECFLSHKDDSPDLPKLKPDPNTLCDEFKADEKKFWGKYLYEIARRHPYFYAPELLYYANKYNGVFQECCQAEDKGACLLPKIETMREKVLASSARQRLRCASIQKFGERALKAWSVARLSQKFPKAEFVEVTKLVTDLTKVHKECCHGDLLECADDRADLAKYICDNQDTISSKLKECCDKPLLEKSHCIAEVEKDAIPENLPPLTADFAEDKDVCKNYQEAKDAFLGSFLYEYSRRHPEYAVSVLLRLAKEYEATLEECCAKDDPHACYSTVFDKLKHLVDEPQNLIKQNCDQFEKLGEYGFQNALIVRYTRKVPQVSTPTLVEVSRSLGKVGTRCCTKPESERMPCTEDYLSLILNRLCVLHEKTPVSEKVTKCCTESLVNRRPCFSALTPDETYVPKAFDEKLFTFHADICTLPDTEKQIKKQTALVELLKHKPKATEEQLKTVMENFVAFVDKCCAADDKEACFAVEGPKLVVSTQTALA

For `COc1ccc2cc3n(cc-2c1=O)CCc1cc2c(cc1-3)OCO2`, the logD at 168 h stood at 1.6 in data set [1]; 1.5 in [2]; 1.3 in [3]; 0.6 in data set [4]; 4.6 in data set [5]; 2.9 in data set [6]. Also, the values for the logD at 168 h in data set [7] and in data set [8] were 1.8 and 0.7, respectively.

For the compound `COc1ccc2cc3[n+](cc2c1OC)CCc1cc2c(cc1-3)OCO2.[Cl-]` [BERBERINE CHLORIDE], the solubility at 168 h is 9.6 mM in [9], 9 mM in data set [10], 7.6 mM in [11] and 8.2 mM in data set [12]. Moreover, the logD at 168 h in [1], in data set [2], in data set [3], in data set [4], in data set [5] and in data set [6] was -1.2 each time. Further, the logD at 168 h in data set [7] and in data set [8] was -1.2 in each case. In data set [13], the Kb was determined as 3.37 ×10³ L/mol. The highest concentration (Cmax) in data set [14] stood at 0.07 nM; in data set [16], 0.14 nM; in data set [17], 0.13 nM; in [20] it was 1.4 nM; in data set [23], 6.7 nM; in [24], 1.7 nM. Also, in [25], the Cmax is 5.6 nM. In addition, the results for the Tmax in data set [15], in data set [18] and in data set [19] were 1 h, 1 h and 2 h, respectively. In data set [21], the concentration was determined as 0.15 nM. For the same compound, in [22], the highest level (Cmax at 3 months) was 4 nM. Further, the result in data set [26] and in data set [27] was Active. The result in data set [28] and in [29] was inactive. The pKa in data set [30] was determined as 2.47; in data set [31], 15.7.

As for `COc1ccc2cc3[n+](cc2c1O)CCc1cc2c(cc1-3)OCO2.[Cl-]` [BERBERRUBINE CHLORIDE], the solubility at 168 h in data set [9] amounted to 0.5 mM; in [10], 1 mM; in [11], 2 mM; in data set [12], 4.2 mM. Moreover, the logD at 168 h in data set [1] is 1.6; in data set [2] it was 1.1; in data set [3], 0.9; in data set [4], -0.02; in [5] it was 4.6; in data set [6] it was 2.5. The logD at 168 h in data set [7] stood at 1.4; in data set [8], 0.01. The compound further yielded a Kb in data set [13] of 1.51 ×10³ L/mol. The compound further registered a pKa in data set [32] of 5.

Turning to `COc1ccc2cc3[n+](cc2c1OC)CCc1cc(O)c(O)cc1-3.[Cl-]`, the solubility at 168 h amounted to 6.5 mM in data set [9], 3.7 mM in [10], 0.2 mM in data set [11] and 0.2 mM in [12]. The logD at 168 h is -0.5 in [1]; -1.1 in [2]; -1.1 in data set [3]; -1.1 in [4]; -0.3 in data set [5]; -1.1 in data set [6]. The logD at 168 h in data set [7] and in [8] was -1.1 in each case. Moreover, the Kb in [13] is recorded as 1.98 ×10³ L/mol. Also, the pKa in data set [32] amounted to 9.4.

With `COc1cc2c(cc1O)CC[n+]1cc3c(OC)c(OC)ccc3cc1-2.[Cl-]` [JATRORRHIZINE CHLORIDE], the solubility at 168 h came to 12.2 mM in [9], 12.4 mM in data set [10], 1.3 mM in data set [11] and 1.5 mM in [12]. The logD at 168 h in data set [1] was 0.1; in data set [2], -1.2; in data set [3] it was -1.5; in data set [4] it was -1.5; in data set [5] it was 0.6; in data set [6] it was -1.2. Moreover, the logD at 168 h in data set [7] and in [8] was -1.5 in each case. The compound further showed a Kb in data set [13] of 1.73 ×10³ L/mol. Further, the pKa in data set [32] came to 9.6.
